Laboratory results published in ChEMBL document CHEMBL5674865, “BRD4 associates with p53 in DNMT3A-mutated leukemia cells and is implicated in apoptosis by the bromodomain inhibitor JQ1” (Cancer Med, 2013).
Calls of active or inactive are those of the source. No cut-off for these calls is given here.

Experiments:
[1] = test system: OCI-AML-3; experiment: Induction of DNA damage in human OCI-AML-3 cells harbouring DNMT3A-R882C and NPM1c mutants co-expressing wild-type p53 at 0.25 uM assessed as induction of gammaH2AX incubated for 24 hrs in combination with 10 uM KU60019 by immunolabeling method; type: functional, cell-based
How it was run: (§1)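 OCI-AML3 cells treated 24 h with 0.25 µmol/L JQ1, alone or with 10 µmol/L KU60019, […] caffeine or 1 µmol/L NU7026 added together. Cells cytospun, fixed in 4% paraformaldehyde and permeabilized with 0.2% Triton X-100. Stained with anti-γH2AX (1:500) and anti-53BP1 (1:1000) for 1 h at RT, then fluorescent secondaries and DAPI. Pan-nuclear γH2AX cells and 53BP1 foci scored by microscopy. Three experiments.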

[2] = test system: K562; experiment: Antiproliferative activity against human K562 cells assessed as decrease in cell viability after 96 hrs by WST-1 assay; type: functional, cell-based
How it was run: (§2)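 WST-1 viability assay. 2 × 10^4 cells per well with compound, incubated for the indicated times, read at 450 nm 2–4 h after WST-1 addition. Viability is given as % of untreated cells by optical density. Compounds are dissolved in DMSO and diluted in PBS.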

[3] = test system: OCI-AML-3; experiment: Antiproliferative activity against human OCI-AML-3 cells harbouring DNMT3A-R882C and NPM1c mutants co-expressing wild-type p53 assessed as decrease in cell viability after 96 hrs by WST-1 assay; type: functional, cell-based; how it was run: as §2
[4] = test system: Raji; experiment: Antiproliferative activity against human Raji cells assessed as decrease in cell viability after 96 hrs by WST-1 assay; type: functional, cell-based; how it was run: as §2
[5] = test system: OCI-AML-3; experiment: Induction of apoptosis in human OCI-AML-3 cells harbouring DNMT3A-R882C and NPM1c mutants co-expressing wild-type p53 at 0.25 uM measured after 24 hrs by Annexin V/PI staining based flow cytometry method; type: functional, cell-based
How it was run: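 OCI-AML3 cells treated for 24 h with 0.25 µmol/L JQ1, Nutlin-3 or both. Stained with annexin V and propidium iodide and analyzed by flow cytometry. Quadrant analysis of apoptotic populations.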

[6] = test system: OCI-AML-3; experiment: Induction of DNA damage in human OCI-AML-3 cells harbouring DNMT3A-R882C and NPM1c mutants co-expressing wild-type p53 at 0.25 uM assessed as increase in pyknotic nuclei incubated for 48 hrs by DAPI staining method; type: functional
How it was run: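 OCI-AML3 cells treated with 0.25 µmol/L JQ1 for 48 h, cytospun and fixed. DAPI-stained nuclei examined by fluorescence microscopy and the percentage of pyknotic nuclei scored.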

[7] = test system: OCI-AML-3; experiment: Induction of apoptosis in human OCI-AML-3 cells harbouring DNMT3A-R882C and NPM1c mutants co-expressing wild-type p53 at 0.25 uM assessed as activation of caspase 3/7 measured in combination of 20 nM trichostatin A after 24 hrs by Caspase-Glo 3/7 assay; type: functional, cell-based
How it was run: (§3)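 Caspase-Glo 3/7 luminescence assay. OCI-AML3, Raji or K562 cells plated at 20,000 per well and treated with 0.25 µmol/L JQ1, with or without 20 nmol/L TSA. Luminescence read at 2, 4 or 24 h.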

[8] = test system: OCI-AML-3; experiment: Antiproliferative activity against human OCI-AML-3 cells harbouring DNMT3A-R882C and NPM1c mutants co-expressing wild-type p53 at 0.25 uM assessed as cell death after 96 hrs by trypan blue assay; type: functional, cell-based
How it was run: (§4)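 OCI-AML3 growth curves. 80,000 cells per well in medium with or without 0.25 µmol/L JQ1. Viable cells counted by trypan blue exclusion every 24 h up to 96 h.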

[9] = test system: OCI-AML-3; experiment: Antiproliferative activity against human OCI-AML-3 cells harbouring DNMT3A-R882C and NPM1c mutants co-expressing wild-type p53 at 0.25 uM assessed as decrease in cell viability in combination of 0.5 mM sodium butyrate after 72 hrs by WST-1 assay; type: functional, cell-based
How it was run: (§5)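 WST-1 viability of OCI-AML3 combinations. 20,000 cells per well treated with 0.25 µmol/L JQ1 plus the partner compound (Nutlin-3 0–2 µmol/L or 1–5 µmol/L; TSA 20 nmol/L; vorinostat 0.625 µmol/L; sodium butyrate 0.5 mmol/L; daunorubicin 0–50 nmol/L), applied together for 72 h. Read at 450 nm and expressed as % of untreated. Three experiments run in triplicate.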

[10] = test system: OCI-AML-3; experiment: Induction of apoptosis in human OCI-AML-3 cells harbouring DNMT3A-R882C and NPM1c mutants co-expressing wild-type p53 at 0.25 uM assessed as activation of caspase 3/7 measured at 4 hrs by Caspase-Glo 3/7 assay; type: functional, cell-based; how it was run: as §3
[11] = test system: OCI-AML-3; experiment: Induction of DNA damage in human OCI-AML-3 cells harbouring DNMT3A-R882C and NPM1c mutants co-expressing wild-type p53 at 0.25 uM assessed as increase in PCNA labelling for 48 hrs by DAPI staining method; type: functional, cell-based
[12] = test system: OCI-AML-3; experiment: Induction of apoptosis in human OCI-AML-3 cells harbouring DNMT3A-R882C and NPM1c mutants co-expressing wild-type p53 at 0.25 uM assessed as activation of caspase 8 measured after 24 hrs by Caspase-Glo 8 assay; type: functional, cell-based
How it was run: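 Caspase-Glo 8 luminescence assay. OCI-AML3 cells plated at 20,000 per well and treated with 0.25 µmol/L JQ1 for 24 h. BI-2536 at 1 µmol/L used as positive control.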

[13] = test system: K562; experiment: Induction of apoptosis in human K562 cells at 0.25 uM assessed as activation of caspase 3/7 measured after 24 hrs by Caspase-Glo 3/7 assay; type: functional, cell-based; how it was run: as §3
[14] = test system: OCI-AML-3; experiment: Antiproliferative activity against human OCI-AML-3 cells harbouring DNMT3A-R882C and NPM1c mutants co-expressing wild-type p53 at 0.25 uM assessed as decrease in cell viability after 96 hrs by trypan blue assay; type: functional, cell-based; how it was run: as §4
[15] = test system: OCI-AML-3; experiment: Induction of apoptosis in human OCI-AML-3 cells harbouring DNMT3A-R882C and NPM1c mutants co-expressing wild-type p53 at 0.25 uM assessed as activation of caspase 3/7 measured at 2 hrs by Caspase-Glo 3/7 assay; type: functional, cell-based; how it was run: as §3
[16] = test system: OCI-AML-3; experiment: Induction of apoptosis in human OCI-AML-3 cells harbouring DNMT3A-R882C and NPM1c mutants co-expressing wild-type p53 at 0.25 uM assessed as activation of caspase 3/7 measured after 24 hrs by Caspase-Glo 3/7 assay; type: functional, cell-based; how it was run: as §3
[17] = test system: OCI-AML-3; experiment: Induction of DNA damage in human OCI-AML-3 cells harbouring DNMT3A-R882C and NPM1c mutants co-expressing wild-type p53 at 0.25 uM assessed as induction of gammaH2AX incubated for 24 hrs in combination with 1 uM NU7026 by immunolabeling method; type: functional, cell-based; how it was run: as §1
[18] = test system: OCI-AML-3; experiment: Induction of DNA damage in human OCI-AML-3 cells harbouring DNMT3A-R882C and NPM1c mutants co-expressing wild-type p53 at 0.25 uM assessed as induction of gammaH2AX incubated for 24 hrs in combination with […] by immunolabeling method; type: functional, cell-based; how it was run: as §1
[19] = test system: OCI-AML-3; experiment: Antiproliferative activity against human OCI-AML-3 cells harbouring DNMT3A-R882C and NPM1c mutants co-expressing wild-type p53 at 0.25 uM assessed as decrease in cell viability in combination of 5 to 50 nM daunorubicin after 72 hrs by WST-1 assay; type: functional, cell-based; how it was run: as §5
[20] = test system: OCI-AML-3; experiment: Antiproliferative activity against human OCI-AML-3 cells harbouring DNMT3A-R882C and NPM1c mutants co-expressing wild-type p53 at 0.25 uM assessed as decrease in cell viability in combination of 20 nM trichostatin A after 72 hrs by WST-1 assay; type: functional, cell-based; how it was run: as §5
[21] = test system: OCI-AML-3; experiment: Induction of DNA damage in human OCI-AML-3 cells harbouring DNMT3A-R882C and NPM1c mutants co-expressing wild-type p53 at 0.25 uM assessed as increase in pan-nuclear gammaH2AX foci incubated for 24 hrs by immunolabeling method; type: functional, cell-based; how it was run: as §1
[22] = test system: Raji; experiment: Induction of apoptosis in human Raji cells at 0.25 uM assessed as activation of caspase 3/7 measured after 24 hrs by Caspase-Glo 3/7 assay; type: functional, cell-based; how it was run: as §3
[23] = test system: OCI-AML-3; experiment: Antiproliferative activity against human OCI-AML-3 cells harbouring DNMT3A-R882C and NPM1c mutants co-expressing wild-type p53 at 0.25 uM assessed as decrease in cell viability in combination of 0.625 uM vorinostat after 72 hrs by WST-1 assay; type: functional, cell-based; how it was run: as §5
[24] = test system: OCI-AML-3; experiment: Induction of DNA damage in human OCI-AML-3 cells harbouring DNMT3A-R882C and NPM1c mutants co-expressing wild-type p53 at 0.25 uM assessed as increase in 53BP1 foci incubated for 24 hrs by immunolabeling method; type: functional, cell-based; how it was run: as §1
[25] = test system: OCI-AML-3; experiment: Antiproliferative activity against human OCI-AML-3 cells harbouring DNMT3A-R882C and NPM1c mutants co-expressing wild-type p53 at 1 uM assessed as decrease in cell viability after 96 hrs by WST-1 assay; type: functional, cell-based; how it was run: as §2
[26] = test system: OCI-AML-3; experiment: Antiproliferative activity against human OCI-AML-3 cells harbouring DNMT3A-R882C and NPM1c mutants co-expressing wild-type p53 at 0.125 to 0.25 uM assessed as decrease in cell viability in combination of 1 to 5 uM nutlin-3 after 72 hrs by WST-1 assay; type: functional, cell-based; conditions: dose 0.125-0.25 µM; how it was run: as §5
[27] = test system: OCI-AML-3; experiment: Antiproliferative activity against human OCI-AML-3 cells harbouring DNMT3A-R882C and NPM1c mutants co-expressing wild-type p53 at 1 to 5 uM assessed as decrease in cell viability after 72 hrs by WST-1 assay; type: functional, cell-based; conditions: dose 1-5 µM
How it was run: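 OCI-AML3 cells (DNMT3A-R882, NPM1c, p53 wild-type) in RPMI 1640 with 10% FCS, L-glutamine, penicillin and streptomycin. Cells plated at 2 × 10^4 per well and exposed for 72 h; DMSO stocks diluted in PBS. WST-1 added and absorbance read at 450 nm 2–4 h later. Viability taken relative to untreated cells (100%). Three experiments in triplicate, mean ± SEM.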

[28] = test system: OCI-AML-3; experiment: Induction of apoptosis in human OCI-AML-3 cells harbouring DNMT3A-R882C and NPM1c mutants co-expressing wild-type p53 at 1 uM assessed as activation of caspase 8 measured after 24 hrs by Caspase-Glo 8 assay; type: functional, cell-based
How it was run: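 OCI-AML3 cells plated at 20,000 per well and treated for 24 h. Caspase 8 activation read as luminescent signal with the Caspase-Glo 8 kit; 1 µmol/L is the positive-control level used. Mean of at least three independent experiments ± SEM; Student's t-test, P < 0.05.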

C[C@@H]1CN(CC(=O)Nc2ccc3c(c2)Cc2cccc(-c4cc(=O)cc(N5CCOCC5)o4)c2S3)C[C@H](C)O1.Cc1sc2c(c1C)C(c1ccc(Cl)cc1)=N[C@@H](CC(=O)OC(C)(C)C)c1nnc(C)n1-2
Activity [1]: inactive

Cc1sc2c(c1C)C(c1ccc(Cl)cc1)=N[C@H](CC(=O)OC(C)(C)C)c1nnc(C)n1-2
Activity [2]: inactive | Activity ([3]; dose 1.0 µM): inactive | Activity [4]: inactive

Cc1sc2c(c1C)C(c1ccc(Cl)cc1)=N[C@@H](CC(=O)OC(C)(C)C)c1nnc(C)n1-2
Activity [5]: Active | Activity [6]: 3.2% | Activity [7]: Active | Activity [8]: Active | Activity [9]: Active | Activity [10]: inactive | IC50 ([2]; K562, 96 h): > 2000 nM | Activity [11]: Active | IC50 ([3]; OCI-AML-3, 96 h): ~500 nM | Activity [12]: inactive | Activity [13]: inactive | Activity [14]: Active | Activity [15]: inactive | Activity [16]: Active | IC50 [4]: ~1000 nM | Activity [17]: inactive | Activity [18]: inactive | Activity [19]: Active | Activity [20]: Active | Activity [21]: inactive | Activity [22]: Active | Activity [23]: Active | Activity [24]: Active | Activity [25]: Active

COc1ccc(C2=NC(c3ccc(Cl)cc3)C(c3ccc(Cl)cc3)N2C(=O)N2CCNC(=O)C2)c(OC(C)C)c1.Cc1sc2c(c1C)C(c1ccc(Cl)cc1)=N[C@@H](CC(=O)OC(C)(C)C)c1nnc(C)n1-2 (stereo unspecified)
Activity [26]: Active

COc1ccc(C2=NC(c3ccc(Cl)cc3)C(c3ccc(Cl)cc3)N2C(=O)N2CCNC(=O)C2)c(OC(C)C)c1 (stereo unspecified)
Activity [27]: inactive

CC[C@@H]1C(=O)N(C)c2cnc(Nc3ccc(C(=O)NC4CCN(C)CC4)cc3OC)nc2N1C1CCCC1
Activity [28]: Active
